Broadly, the bioavailability is dose-corrected exposure relative to a reference, in per cent.

These results are taken from ChEMBL document CHEMBL1146073, “A pyridazine series of alpha2/alpha3 subtype selective GABA A agonists for the treatment of anxiety” (J Med Chem, 2006).

Series [1] concerns Rattus norvegicus. The series can be described thus: Anxiolytic activity in rat plus-maze assay at 1 mg/kg, po.
A short description of series [2]: Oral bioavailability in Rhesus monkey. Format: ADME, organism-based, Macaca mulatta. The conditions noted are these: in vivo. The method in brief: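 Pharmacokinetics from six animals per species: three dosed iv and three dosed po.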
Series [3] relates to Rattus norvegicus. The experiment in a line: Anxiolytic activity in rat plus-maze assay at 0.3 mg/kg, po. On the set-up: dose 0.3 mg/kg. In kind it is functional, organism-based. An outline of the steps:
(§1)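 Rats given vehicle (0.5% methyl cellulose) or compound orally; chlordiazepoxide 5 mg/kg ip as positive control. Placed on elevated plus maze 30 min after dosing; time on open arms recorded as anxiety index. Significance versus vehicle at p < 0.05; mean ± SEM, n = 16-18/group.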

Series [4] addresses GABA-A receptor; anion channel (Rattus norvegicus) (UniProt O09028+P15431+P18506+P18508+P19969+P20236+P23574+P23576+P28471+P28473+P30191+P62813+P63079+P63138+Q91ZM7+Q9ES14). The experiment in a line: Receptor occupancy in vivo by displacement of [3H]Ro-151788 binding from GABA-A receptor in rat at 0.3 mg/kg, po. Format: functional, organism-based. Details: dose 0.3 mg/kg. The method in brief:
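Rat in vivo occupancy measured by [3H]Ro 15-1788 binding after oral dosing. Rats taken as a subgroup after the plus-maze trial, i.e. 30 min post-dose or later. ED50 derived from dose-dependent occupancy. Mean ± SEM, n = 5-10/group.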
A general note: Displacement assays read how much labelled ligand stays bound in the presence of the test substance.

The subject of series [5] is Rattus norvegicus. The series can be described thus: Anxiolytic activity in rat plus-maze assay at 1 mg/kg, po. Details: dose 1 mg/kg. Format: functional, organism-based. The method in brief: as §1

Activity calls are given as the source filed them. No cut-off for these calls is given here.

In the case of `Fc1cnc(-c2cc(-c3ccc(F)c(-c4ncc(F)cc4F)c3)cnn2)c(F)c1`, the result in the series with Rattus norvegicus [1] was Active.

For the molecule `Fc1cnc(-c2cc(-c3cnnc(-c4c(F)cncc4F)c3)ccc2F)c(F)c1`, the bioavailability in series [2] is 46%. Also, the outcome in the series with Rattus norvegicus [3] was Active. In series [4], this molecule gave an Activity of 56%. Take `Fc1cnc(-c2cc(-c3ccc(F)c(-c4ncccc4F)c3)cnn2)c(F)c1`: in the series with Rattus norvegicus [5], the outcome was Active.
